The species entered for assay [1] is Rattus norvegicus. Description: Tested for inhibition of quipazine-induced head twitches in rats after 24 hours of pretreatment. The class given is functional. The gist of the method:
(§1)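 Test drug was given sc or po to rats 2 or 24 h before quipazine (15 µmol/kg, sc). Head twitches were counted 30-40 min after quipazine, at least four animals per dose. Counts were expressed as percent of a quipazine-only control group.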

Assay [2] addresses Serotonin 2 (5-HT2) receptor (Rattus norvegicus, UniProt P30994+P08909+P14842). Description: Displacement of [3H]ketanserin from 5-hydroxytryptamine 2 receptor in rat cortical membranes. The class given is cell membranes, Membrane. The gist of the method: (§2)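 Radioligand displacement from rat brain membranes: 3H-ketanserin on cortical membranes (5-HT2), 3H-prazosin on whole brain membranes (alpha1), 3H-spiperone on striatal membranes (D2). Two full concentration-effect curves per compound, each with five test drug concentrations in triplicate spanning three decades. IC50 estimated from curves on a log-concentration scale. Outliers beyond 3 times the sd-ratio were discarded after extra determinations.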

For assay [3], the species on record is Rattus norvegicus. The assay is described as follows: Tested for inhibition of pergolide-induced rotation in 6-OH-DA-lesioned rats after 2 hr. The class given is functional. The gist of the method:
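Unilateral 6-OHDA-lesioned rats were given test drug sc 2 h before pergolide (0.05 µmol/kg, sc), which induces contralateral circling. Each dose's effect was expressed as percent of the mean of control sessions held 1 week before and 1 week after the test session in the same rat. At least four rats per dose; ED50 by log-probit analysis.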

The target of assay [4] is D(2) dopamine receptor (Rattus norvegicus, UniProt P61169). The assay is described as follows: Displacement of [3H]spiperone from dopamine D2 receptors in rat striatal membranes. The class given is cell membranes, Membrane. The method in brief: as §2
Sequence of D(2) dopamine receptor (P61169 whole entry): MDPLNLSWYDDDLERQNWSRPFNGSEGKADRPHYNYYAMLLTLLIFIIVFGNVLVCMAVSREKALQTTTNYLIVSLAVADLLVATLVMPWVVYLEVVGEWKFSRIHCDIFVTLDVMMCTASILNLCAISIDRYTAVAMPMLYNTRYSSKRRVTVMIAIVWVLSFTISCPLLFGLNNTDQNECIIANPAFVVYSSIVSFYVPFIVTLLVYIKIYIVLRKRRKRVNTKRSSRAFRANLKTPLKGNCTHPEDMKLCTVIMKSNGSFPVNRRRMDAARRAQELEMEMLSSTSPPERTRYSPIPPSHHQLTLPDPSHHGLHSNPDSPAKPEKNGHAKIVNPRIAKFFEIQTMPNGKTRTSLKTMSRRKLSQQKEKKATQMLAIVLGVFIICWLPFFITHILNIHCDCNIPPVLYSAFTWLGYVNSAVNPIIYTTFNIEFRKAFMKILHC
The target of assay [5] is T1, Adrenergic receptor alpha-1 (Rattus norvegicus, UniProt P15823+P23944+P43140).
T1 sequence (P15823 whole entry): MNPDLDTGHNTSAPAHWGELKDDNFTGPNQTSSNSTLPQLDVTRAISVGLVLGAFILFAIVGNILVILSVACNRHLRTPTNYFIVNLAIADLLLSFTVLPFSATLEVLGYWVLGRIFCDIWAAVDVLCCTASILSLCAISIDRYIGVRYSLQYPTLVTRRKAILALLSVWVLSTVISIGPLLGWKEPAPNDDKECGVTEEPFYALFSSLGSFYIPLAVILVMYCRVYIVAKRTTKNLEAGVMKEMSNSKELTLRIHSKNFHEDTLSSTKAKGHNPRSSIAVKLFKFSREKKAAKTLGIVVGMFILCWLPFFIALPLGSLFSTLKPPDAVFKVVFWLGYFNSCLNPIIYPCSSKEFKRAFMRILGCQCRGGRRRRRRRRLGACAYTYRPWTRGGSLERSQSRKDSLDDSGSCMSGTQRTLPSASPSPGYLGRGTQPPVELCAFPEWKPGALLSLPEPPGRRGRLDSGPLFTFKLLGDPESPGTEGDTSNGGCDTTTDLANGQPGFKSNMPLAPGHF
T1 sequence (P23944 whole entry): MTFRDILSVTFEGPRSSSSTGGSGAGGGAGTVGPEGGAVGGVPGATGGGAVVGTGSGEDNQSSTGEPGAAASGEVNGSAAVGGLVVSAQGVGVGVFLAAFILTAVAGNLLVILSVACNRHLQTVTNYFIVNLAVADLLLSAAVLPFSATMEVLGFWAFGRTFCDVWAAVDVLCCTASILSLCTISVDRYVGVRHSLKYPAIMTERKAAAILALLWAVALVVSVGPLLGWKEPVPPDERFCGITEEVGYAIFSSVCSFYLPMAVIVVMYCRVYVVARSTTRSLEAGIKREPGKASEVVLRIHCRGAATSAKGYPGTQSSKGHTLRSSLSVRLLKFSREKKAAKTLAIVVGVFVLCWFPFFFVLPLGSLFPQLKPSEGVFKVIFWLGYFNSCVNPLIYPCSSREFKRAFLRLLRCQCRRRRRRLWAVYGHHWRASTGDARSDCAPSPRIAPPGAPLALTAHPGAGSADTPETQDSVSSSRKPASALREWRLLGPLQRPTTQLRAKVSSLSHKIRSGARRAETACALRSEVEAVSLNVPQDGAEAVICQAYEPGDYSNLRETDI
T1 sequence (P43140 whole entry): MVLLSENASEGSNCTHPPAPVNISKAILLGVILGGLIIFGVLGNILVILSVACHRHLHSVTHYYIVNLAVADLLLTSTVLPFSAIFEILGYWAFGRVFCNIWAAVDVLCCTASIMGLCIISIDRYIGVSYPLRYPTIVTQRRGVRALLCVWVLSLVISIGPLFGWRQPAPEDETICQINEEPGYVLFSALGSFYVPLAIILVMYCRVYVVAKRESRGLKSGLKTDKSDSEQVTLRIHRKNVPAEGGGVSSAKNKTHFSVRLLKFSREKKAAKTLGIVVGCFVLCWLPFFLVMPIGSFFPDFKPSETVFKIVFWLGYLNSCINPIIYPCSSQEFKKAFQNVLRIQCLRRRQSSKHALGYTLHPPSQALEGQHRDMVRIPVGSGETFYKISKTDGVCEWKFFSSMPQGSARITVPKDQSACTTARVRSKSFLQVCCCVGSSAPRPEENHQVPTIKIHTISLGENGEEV
The assay is described as follows: Displacement of [3H]prazosin from alpha-1 adrenoceptors in whole rat brain membranes. It is filed as cell membranes. The method in brief:
as §2

The species named for assay [6] is Rattus norvegicus. Description: Inhibition of quipazine-induced head twitches in rats after 2 hrs of pretreatment. The class given is functional. The gist of the method: as §1
For assay [7], the species on record is Rattus norvegicus. The assay is described as follows: Tested for inhibition of quipazine-induced head twitches after 24 hours of pretreatment. The class given is functional. The gist of the method: as §1
For assay [8], the species on record is Rattus norvegicus. Description: Tested for inhibition of norepinephrine uptake in rat brain membranes. It is filed as functional, Membrane.
The species entered for assay [9] is Rattus norvegicus. Description: Tested for inhibition of dopamine uptake in rat brain membranes. The class given is functional, Membrane.
The species named for assay [10] is Rattus norvegicus. Description: Tested for inhibition of quipazine-induced head twitches in rats after 2 hours of pretreatment. The class given is functional. The gist of the method:
as §1

[11] abbreviates: Rattus norvegicus, read-out: ED50.

Several values for one entry are separate records, joined by “and”; a condition that tells them apart may be missing. Identical values can stand only once. Where only a bound is given, the exact number is not on record here.

With `O=C(O)/C=C\C(=O)O.O=C(O)/C=C\C(=O)O.O=C1NCCCN1CCN1CCN(C2CC(c3ccc(F)cc3)c3cc(Cl)ccc32)CC1` (single isomer, unassigned; (-)), the ED50 is 0.072 µmol/kg in [1], more than 15 µmol/kg in assay [3] and 0.11 µmol/kg in assay [6] (setting [11]). Also, the IC50 amounted to 1.3 nM in [2], 94 nM in [4] and 62 nM in [5].
As for `O=C(O)/C=C\C(=O)O.O=C(O)/C=C\C(=O)O.O=C1NCCCN1CCN1CCN(C2CC(c3ccc(F)cc3)c3cc(F)ccc32)CC1` (single isomer, unassigned; (+)), the IC50 came to 1.1 nM in [2], 280 nM in assay [4] and 41 nM in assay [5]. Further, the ED50 is more than 15 µmol/kg in assay [3]; 0.029 µM/kg and 0.07 µM/kg in assay [6].
On to `O=C1NCCN1CCN1CCN([C@@H]2C[C@@H](c3ccc(F)cc3)c3ccccc32)CC1` [IRINDALONE], for which the ED50 stood at 7.4 µmol/kg in assay [3], 0.75 µmol/kg in assay [7] and 0.58 µmol/kg in assay [6] (setting [11]). The IC50 in assay [5] was found to be 2.6 nM.
On to `CC(C)N1CCN(CCN2CCN(C3CC(c4ccc(F)cc4)c4cc(Cl)ccc43)CC2)C1=O.O=C(O)/C=C\C(=O)O.O=C(O)/C=C\C(=O)O` (single isomer, unassigned; (-)), for which the IC50 in [8] is 2900 nM; in assay [2] it was 1.1 nM; in assay [9], 1900 nM; in [4], 200 nM; in [5] it was 210 nM. In addition, the ED50 in assay [3] was more than 14 µmol/kg.
On to `Cl.Cl.Fc1ccc(C2CC(N3CCN(CCN4CCCNC4=S)CC3)c3ccc(F)cc32)cc1` (single isomer, unassigned; (+)), for which the values for the IC50 in assay [2], in assay [4] and in [5] were 0.95 nM, 140 nM and 43 nM, respectively. The figures for the ED50 in [3], in assay [7] and in [6] (setting [11]) were more than 37 µmol/kg, 0.011 µmol/kg and 0.017 µmol/kg, respectively.
For `Cc1ccc2c(c1)C(c1ccc(F)cc1)CC2N1CCN(CCN2CCN(C(C)C)C2=O)CC1.O=C(O)/C=C\C(=O)O.O=C(O)/C=C\C(=O)O` (stereo unspecified), the IC50 in [2] amounted to 3 nM; in assay [4], 450 nM; in assay [5], 120 nM. The ED50 in assay [6] (setting [11]) was 0.2 µmol/kg.
As to `Cl.Cl.OCCN1CCN(C2CC(c3ccc(F)cc3)c3cc(F)ccc32)CC1` (stereo in doubt; (-)-13), the IC50 in [2] was found to be 500 nM; in [4], 22000 nM; in assay [5], 1100 nM. For the same molecule, the ED50 in [6] is more than 2.8 µM/kg.
In the case of `Fc1ccc(C2CC(N3CCN(CCN4CCN=C4S)CC3)c3ccc(F)cc32)cc1.O=C(O)/C=C\C(=O)O.O=C(O)/C=C\C(=O)O` (stereo unspecified), the results for the concentration for half-maximal inhibition (IC50) in assay [2], in assay [4] and in assay [5] were 1.5 nM, 230 nM and 110 nM, respectively. The ED50 in [3] was more than 15 µmol/kg; in assay [7], 0.62 µmol/kg; in [6] (setting [11]) it was 0.12 µmol/kg.
For `OCCN1CCN(C2CC(c3ccc(F)cc3)c3c(Cl)cccc32)CC1` (stereo unspecified), the IC50 in assay [2] was 40 nM; in assay [4], 220 nM; in assay [5], 30 nM. Further, the ED50 in assay [6] (setting [11]) stood at 0.82 µmol/kg.
As for `Fc1ccc(C2CC(N3CCN(CCN4CCNC4=S)CC3)c3ccc(Cl)cc32)cc1.O=C(O)/C=C\C(=O)O` (stereo unspecified), the results for the ED50 in [1], in assay [10] and in assay [3] were 1.4 µmol/kg, 0.077 µmol/kg and more than 14 µmol/kg, respectively. Besides, the results for the IC50 in assay [2] and in assay [5] were 1.5 nM and 52 nM, respectively.
As for `Fc1ccc(C2CC(N3CCN(CCN4CCCN=C4S)CC3)c3ccc(F)cc32)cc1.O=C(O)/C=C\C(=O)O.O=C(O)/C=C\C(=O)O` (stereo unspecified), the IC50 was 1.7 nM in assay [2], 220 nM in [4] and 110 nM in assay [5]. Besides, in assay [6] (setting [11]), the ED50 is 0.039 µmol/kg.
As for `O=C(O)/C=C\C(=O)O.O=C(O)/C=C\C(=O)O.OCCN1CCN(C2CC(c3ccc(F)cc3)c3cccc(Cl)c32)CC1` (stereo unspecified), the IC50 in [2] amounted to 15 nM; in assay [4], 46 nM; in [5], 38 nM. The ED50 in assay [6] (setting [11]) is 1.3 µmol/kg.
For `Cl.Cl.OCCN1CCN(C2CC(c3ccc(F)cc3)c3cc(Cl)ccc32)CC1` (single isomer, unassigned; (+)), the IC50 in [2] is 230 nM; in assay [4], 6300 nM; in assay [5], 2500 nM. The ED50 in assay [6] was more than 2.8 µM/kg.
`O=C(O)/C=C\C(=O)O.O=C(O)/C=C\C(=O)O.Oc1nc2ccccc2n1CCN1CCN(C2CC(c3ccc(F)cc3)c3cc(Cl)ccc32)CC1` (stereo unspecified): the IC50 in assay [2] was 5.6 nM; in assay [4], 110 nM; in assay [5], 66 nM. Besides, in assay [6] (setting [11]), the ED50 is 0.21 µmol/kg.
Turning to `Cl.Cl.OCCN1CCN(C2CC(c3ccc(F)cc3)c3cc(Cl)ccc32)CC1` (single isomer, unassigned; (-)), the 50% inhibitory concentration (IC50) was 11 nM in [2], 370 nM in assay [4] and 210 nM in [5]. Besides, the ED50 in assay [6] was 0.86 µM/kg.
`Cc1nc2sccn2c(=O)c1CCN1CCC(=C(c2ccc(F)cc2)c2ccc(F)cc2)CC1` [RITANSERIN] displayed an ED50 in assay [3] of more than 21 µmol/kg.
`CC(C)N1CCN(CCN2CCN(C3CC(c4ccc(F)cc4)c4cc(Cl)ccc43)CC2)C1=O.O=C(O)/C=C\C(=O)O.O=C(O)/C=C\C(=O)O` (stereo in doubt; (+)-20): the IC50 in assay [8] turned out to be 50 nM; in assay [2], 75 nM; in assay [9] it was 70 nM; in assay [4] it was 1300 nM; in [5] it was 340 nM. Further, in assay [6], the ED50 was more than 7 µM/kg.
In the case of `Cl.Cl.O=C1OCCN1CCN1CCN(C2CC(c3ccc(F)cc3)c3cc(Cl)ccc32)CC1` (stereo unspecified), the IC50 in assay [2] worked out at 23 nM; in assay [4] it was 550 nM; in [5], 140 nM. Also, the ED50 in assay [6] (setting [11]) was 2 µmol/kg.
`Cl.Cl.Fc1ccc(C2CC(N3CCN(CCN4CCCNC4=S)CC3)c3ccc(Cl)cc32)cc1` (stereo in doubt; (-)-39): the values for the IC50 in assay [2], in assay [4] and in assay [5] were 0.75 nM, 33 nM and 67 nM, respectively. For the same molecule, the ED50 in [3] was more than 18 µmol/kg; in assay [7], 0.021 µmol/kg; in [6] (setting [11]) it was 0.041 µmol/kg.
Take `OCCN1CCN(C2CC(c3ccc(F)cc3)c3cc(F)ccc32)CC1` (stereo unspecified): the IC50 came to 21 nM in [2], 1100 nM in [4] and 150 nM in assay [5]. Further, in assay [6], the ED50 came to 0.35 µM/kg.

The values above are taken from ChEMBL document CHEMBL1126803, “Stereospecific and selective 5-HT2 antagonism in a series of 5-substituted trans-1-piperazino-3-phenylindans” (J Med Chem, 1993).
